Reference: ChEMBL document CHEMBL1759990, “Synthesis and SAR of novel quinazolines as potent and brain-penetrant c-jun N-terminal kinase (JNK) inhibitors” (Bioorg Med Chem Lett, 2011)

Columns and labels:
[1] = biological target: Mitogen-activated protein kinase 8 (Homo sapiens, UniProt P45983); test: Inhibition of JNK1 by HRTF
Method in brief: (§1)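 HTRF kinase assay with final concentrations of 0.1 nM JNK1 or 0.3 nM JNK3, 0.4 nM biotinylated-ATF2 substrate and 1 mM ATP. Phospho-Thr71-ATF-2 was detected with a Europium-cryptate anti-phospho-Thr71-ATF-2 antibody, with streptavidin-allophycocyanin-XL as acceptor. A 10-point dose-response was run in duplicate and fit to a four-parameter logistic. JNK3 values are means of four or more experiments; JNK1 values are means of two or more.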

[2] = Drug level in mouse plasma at 10 mg/kg, ip after 2 hrs; assay type: ADME, organism-based; design: dose 10 mg/kg, route intraperitoneal; conditions: read-out: Drug uptake
Method in brief: (§2)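 Mouse dosed at 10 mg/kg ip. Brain and plasma concentrations (µM) were measured at 2 h.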

[3] = Drug level in mouse brain at 10 mg/kg, ip after 2 hrs; assay type: ADME, organism-based; design: dose 10 mg/kg, route intraperitoneal; conditions: read-out: Drug uptake; method in brief: as §2
[4] = Volume of distribution in rat at 1 mg/kg, iv; assay type: ADME, organism-based; design: dose 1 mg/kg, route intravenous; conditions: in vivo
[5] = AUC in rat at 2 mg/kg, po; assay type: ADME, organism-based; design: dose 2 mg/kg, route oral; conditions: plasma
[6] = biological target: Mitogen-activated protein kinase 10 (Homo sapiens, UniProt P53779); test: Inhibition of JNK3 by HRTF; method in brief: as §1
Chain of Mitogen-activated protein kinase 10 (P53779 whole entry): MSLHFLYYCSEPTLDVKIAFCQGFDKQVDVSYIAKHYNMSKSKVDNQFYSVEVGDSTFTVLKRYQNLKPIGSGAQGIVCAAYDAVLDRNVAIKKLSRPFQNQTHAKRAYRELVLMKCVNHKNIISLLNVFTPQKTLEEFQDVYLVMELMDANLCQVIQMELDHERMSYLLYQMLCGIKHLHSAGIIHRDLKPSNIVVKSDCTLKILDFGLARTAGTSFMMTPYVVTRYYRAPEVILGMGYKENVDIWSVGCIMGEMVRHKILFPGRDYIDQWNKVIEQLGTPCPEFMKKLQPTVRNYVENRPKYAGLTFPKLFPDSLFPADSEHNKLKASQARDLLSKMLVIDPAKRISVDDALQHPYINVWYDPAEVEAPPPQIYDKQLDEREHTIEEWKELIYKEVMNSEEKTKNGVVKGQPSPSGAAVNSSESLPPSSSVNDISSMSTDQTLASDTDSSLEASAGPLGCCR

[7] = Cmax in rat at 2 mg/kg, po; assay type: ADME, organism-based; design: dose 2 mg/kg, route oral; conditions: in vivo
Rattus norvegicus [8] = test: Half life in rat at 1 mg/kg, iv; assay type: ADME, organism-based; design: dose 1 mg/kg, route intravenous; conditions: in vivo
Rattus norvegicus [9] = test: Oral bioavailability in rat at 2 mg/kg; assay type: ADME, organism-based; conditions: in vivo

Chain of Mitogen-activated protein kinase 8 (P45983 whole entry): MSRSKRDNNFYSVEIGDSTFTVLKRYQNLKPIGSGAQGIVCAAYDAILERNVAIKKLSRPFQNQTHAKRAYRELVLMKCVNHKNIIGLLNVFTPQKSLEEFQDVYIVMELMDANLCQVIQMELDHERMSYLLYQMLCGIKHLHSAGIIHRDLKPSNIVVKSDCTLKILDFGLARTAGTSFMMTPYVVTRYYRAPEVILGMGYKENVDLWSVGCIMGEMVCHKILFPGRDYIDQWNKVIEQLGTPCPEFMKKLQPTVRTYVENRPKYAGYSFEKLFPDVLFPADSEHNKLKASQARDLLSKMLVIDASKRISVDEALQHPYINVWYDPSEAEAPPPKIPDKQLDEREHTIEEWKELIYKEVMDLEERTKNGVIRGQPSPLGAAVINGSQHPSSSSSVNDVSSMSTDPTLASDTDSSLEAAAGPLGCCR

| SMILES | concentration at 2 h [2] [µM] | concentration at 2 h [3] [µM] | IC50 [6] [nM] | other results |
| --- | --- | --- | --- | --- |
| Cn1cc(-c2ccc3cnc(Nc4ccc(-n5cnc(N6CCOCC6)n5)cc4)nc3c2)cn1 | 17.8 | 7.17 | 90 | IC50 [1]: 50 nM; Vd [4]: 0.8 L/kg; AUC [5]: 6.3 µM·h; Cmax [7]: 0.7 µM; t1/2 (Rattus norvegicus [8]): 3 h; F (Rattus norvegicus [9]): 28% |
| c1cc(-n2cnc(N3CCOCC3)n2)ccc1Nc1ncc2ccc(-c3cn[nH]c3)cc2n1 | 42.9 | 1.31 | 50 | IC50 [1]: 40 nM |
| c1cc(-n2cnc(N3CCOCC3)n2)ccc1Nc1ncc2ccc(-c3cnoc3)cc2n1 | – | – | 700 | – |
| c1cc(-n2cnc(N3CCOCC3)n2)ccc1Nc1ncc2ccc(N3CCOCC3)cc2n1 | – | – | 4400 | – |
| c1cncc(-c2ccc3cnc(Nc4ccc(-n5cnc(N6CCOCC6)n5)cc4)nc3c2)c1 | 26.7 | 8.1 | 210 | – |
| Cc1ccc(-c2ccc3cnc(Nc4ccc(-n5cnc(N6CCOCC6)n5)cc4)nc3c2)cn1 | – | – | 730 | – |
| c1ccc(-c2ccc3cnc(Nc4ccc(-n5cnc(N6CCOCC6)n5)cc4)nc3c2)cc1 | – | – | > 20000 | – |
| Cc1ccc(-c2ncn(-c3ccc(Nc4ncc5ccc(-c6cn[nH]c6)cc5n4)cc3)n2)cn1 | – | – | 50 | – |
| Cn1cc(-c2ccc3cnc(Nc4ccc(-n5cnc(-c6ccccn6)n5)cc4)nc3c2)cn1 | 13.1 | 1.37 | 60 | IC50 [1]: 100 nM |
| Cc1ccc(-c2cccc3cnc(Nc4ccc(-n5cnc(N6CCOCC6)n5)cc4)nc23)cn1 | 2.7 | 0.15 | 30 | – |
| Cn1cc(-c2cccc3cnc(Nc4ccc(-n5cnc(N6CCOCC6)n5)cc4)nc23)cn1 | 2.2 | 0.23 | 20 | IC50 [1]: 10 nM |
| COc1ccc(-c2cccc3cnc(Nc4ccc(-n5cnc(N6CCOCC6)n5)cc4)nc23)cc1F | 6.1 | 1.5 | 70 | IC50 [1]: 90 nM |
| c1cc(-c2nccs2)c2nc(Nc3ccc(-n4cnc(N5CCOCC5)n4)cc3)ncc2c1 | – | – | 7 | IC50 [1]: 30 nM |
| c1ccc(-c2cccc3cnc(Nc4ccc(-n5cnc(N6CCOCC6)n5)cc4)nc23)cc1 | 5.2 | 12.7 | 60 | IC50 [1]: 50 nM |
| COc1ccc(-c2cccc3cnc(Nc4ccc(-n5cnc(C)n5)cc4)nc23)cc1F | 10.3 | 7.6 | 80 | – |
| Cc1ncn(-c2ccc(Nc3ncc4cccc(-c5nccs5)c4n3)cc2)n1 | 5 | 4.5 | 20 | IC50 [1]: 10 nM |

| SMILES | concentration at 2 h [2] [µM] | concentration at 2 h [3] [µM] | IC50 [6] [nM] | other results |
| --- | --- | --- | --- | --- |
| COc1ccc(-c2cccc3cnc(Nc4ccc(-n5cnc(-c6ccccn6)n5)cc4)nc23)cc1F | – | – | 90 | – |
| Cc1ccc(-c2cccc3cnc(Nc4ccc(-n5cnc(C)n5)cc4)nc23)cn1 | 2.31 | 0.23 | 30 | – |
| Cc1ccc(-c2cccc3cnc(Nc4ccc5c(c4)OCO5)nc23)cn1 | 0.78 | 1.06 | 60 | – |
| Cc1ccc(-c2cccc3cnc(Nc4ccc(F)cc4)nc23)cn1 | – | – | 170 | – |
| Cc1ccc(-c2cccc3cnc(Nc4ccc(C(=O)N5CCOCC5)cc4)nc23)cn1 | – | – | 90 | – |
| Cc1ccc(-c2cccc3cnc(NC4CCC(O)CC4)nc23)cn1 (stereo not given) | – | – | 50 | – |
| Cc1ccc(-c2cccc3cnc(N[C@H]4CC[C@@H](C(=O)N5CCCC5)CC4)nc23)cn1 | – | – | 30 | – |
| Cn1cc(-c2ccc3cnc(Nc4ccc(-n5cnc(N6CCOCC6)n5)cc4)nc3c2Cl)cn1 | 10.4 | 8.3 | 40 | Vd [4]: 1.4 L/kg; AUC [5]: 2.3 µM·h; Cmax [7]: 0.3 µM; t1/2 (Rattus norvegicus [8]): 3 h; F (Rattus norvegicus [9]): 19% |
| CC(C)n1cc(-c2ccc3cnc(Nc4ccc(-n5cnc(N6CCOCC6)n5)cc4)nc3c2Cl)cn1 | 4.3 | 7.2 | 63 | – |
| Cc1c(-c2cnn(C)c2)ccc2cnc(Nc3ccc(-n4cnc(N5CCOCC5)n4)cc3)nc12 | 7.4 | 7.6 | 10 | – |
| Cn1cc(-c2ccc3cnc(Nc4ccc(-n5cnc(N6CCOCC6)n5)cc4)nc3c2C(F)(F)F)cn1 | 8.3 | 5.6 | 190 | – |
| Cn1cc(-c2ccc3cnc(Nc4ccc(-n5cnc(N6CCOCC6)n5)cc4)nc3c2C2CC2)cn1 | 10.6 | 5 | 20 | – |
| Cn1cc(-c2ccc3cnc(Nc4ccc(-n5cnc(N6CCOCC6)n5)cc4)nc3c2-c2cnn(C)c2)cn1 | 6.3 | 0.22 | 9 | – |
| Cn1cc(-c2ccc3cnc(Nc4ccc(-n5cnc(N6CCOCC6)n5)cc4)nc3c2-c2ccccc2)cn1 | 6.4 | 1.1 | 10 | – |
| COc1c(-c2cnn(C)c2)ccc2cnc(Nc3ccc(-n4cnc(N5CCOCC5)n4)cc3)nc12 | 9.4 | 4.9 | 4 | F (Rattus norvegicus [9]): 8% |
